Reference: PubChem BioAssay AID1217 (Sanford-Burnham Center for Chemical Genomics, 2008)
The campaign covered roughly 190,000 compounds. About 1,300 (0.68%) were called active. The sample holds actives, similar compounds and a random draw of the others, so the mix is not that of the screen.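 The calls were made as follows: active = primary screen inhibition at 20 µM above a set limit (cut at about 50% in these data); inactive = the rest.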

tested on: diaphorase (Clostridium kluyveri); assay: diaphorase inhibitors and chemical oxidizers, primary screen, counter-screen for diaphorase-coupled primary assays, biochemical, uHTS, resorufin fluorescence (AID 1217); conditions: diaphorase resazurin-to-resorufin fluorescence, NADH, 16 min; at 20 µM; stronger effect = higher value;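 also: plate controls were DMSO with full reaction for no effect and wells lacking NADH for full effect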
How it was run: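 Assay system: diaphorase enzyme from Clostridium kluyveri. Quantity: enzyme working solution with 0.14 U/mL diaphorase. Schedule: reaction incubation of 16 min at room temperature. Technique: resorufin fluorescence, excitation 544 nm, emission 590 nm. Controls: No-NADH positive control and DMSO neutral control.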

Compound	inhibition
COc1ccc(-c2nn(CCC#N)cc2C(=O)O)cc1	0.1% (inactive)
O=C(Cc1ccccc1)N1CCN(C2CCCCCC2)CC1	19.6% (inactive)
COc1cccc(N2C(=O)NC(=O)/C(=C\c3ccc([N+](=O)[O-])s3)C2=O)c1	27.2% (inactive)
COc1ccccc1N=C1SCCCN1C	7.6% (inactive)
COc1ccccc1N=Nc1c(O)[nH]c(=S)[nH]c1=O	51.2% (active)
CN(C)c1nc(N(C)C)nc(N(C#N)CCCl)n1	-15.8% (inactive)
Cc1ccc2c(c1)=C/C(=C\c1c(O)[nH]c(=O)[nH]c1=O)C(=O)N=2	65.8% (active)
COc1ccc(NC(=O)c2cn(CCC#N)nc2-c2ccc([N+](=O)[O-])cc2)cc1	1.1% (inactive)
O=C1N=c2ccccc2=C/C1=C\c1c(O)[nH]c(=S)[nH]c1=O	20% (inactive)
COc1ccccc1-n1c(O)c(C=NC2CC2)c(=O)[nH]c1=O	7.4% (inactive)
